Only some compounds are listed: those with a hit (about 12% of all), similar ones and a draw of the others.
Arbovirus inh – arbovirus infection inhibition. arbovirus infection cell-based antiviral screen. inhibition, % at 10 µM. 0.37% of 200,000 active; in the data active means inhibition above about 30%
L major viab – Leishmania major promastigote growth inhibition; Leishmania major promastigotes, resazurin fluorescence viability; inhibition, % at 10 µM; 9% of 200,000 active;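 further: promastigotes grown with compound for 44 hours at 28 °C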
Wee1 degr inh – inhibitors of human Wee1 degradation | reporter increase, % at 5 µM | HeLa Luc-Wee1K328M stability, luciferase luminescence; 100% = proteasome inhibitor MG132 effect | P30291 | 1.2% of 220,000 active;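 active means activation above the mean of all tested compounds plus 3 SD, set per screening run, cut at about 8.8% in these data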;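 further: cells exposed to compound for 20 h before luminescence read; 0% = DMSO alone and 100% = MG132 at 30 µM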
PKD1 kinase inh – inhibitors of human PKD1 kinase; Q15139; PKD1 kinase fluorescence polarization assay; inhibition, % (test concentration not listed); 0.056% of 200,000 active
CHOP inhibitor – inhibitors of CHOP induction in ER stress response. AID 2732. CHO-K1 CHOP-promoter luciferase, tunicamycin-induced, 15-18 h. inhibition, % at 10 µM. 3.8% of 220,000 active;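 active means compounds that reduced the stress-induced luciferase reporter signal by more than about 70% of percent inhibition, limit read from the data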;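 further: 0% = tunicamycin plus vehicle and 100% = wells without tunicamycin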
Rad51 HR inh – Rad51 (human) homologous recombination inhibition; 0.085% of 200,000 active; hRad51 DNA strand exchange, fluorescence dequenching; Q06609; inhibition, % at 10 µM;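 active means inhibition above 40% at the single screening dose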;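 further: 0% = DMSO control wells and 100% = blanks with heterologous ssDNA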
Target sequence (Q06609 whole entry, looked up): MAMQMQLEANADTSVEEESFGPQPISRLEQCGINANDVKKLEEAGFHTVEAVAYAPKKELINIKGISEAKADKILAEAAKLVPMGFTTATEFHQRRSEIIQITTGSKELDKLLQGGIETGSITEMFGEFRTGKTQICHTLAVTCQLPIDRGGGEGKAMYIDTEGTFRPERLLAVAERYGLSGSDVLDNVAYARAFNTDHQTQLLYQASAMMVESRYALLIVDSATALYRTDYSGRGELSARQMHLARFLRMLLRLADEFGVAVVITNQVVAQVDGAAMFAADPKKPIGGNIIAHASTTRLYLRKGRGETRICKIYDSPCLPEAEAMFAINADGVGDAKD
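System: human Rad51 nucleoprotein filaments preassembled on unlabelled ssDNA. Reagent: labelled 47-mer dsDNA for strand exchange. Schedule: 30-min compound preincubation and 15-min exchange, both room temperature. Measured by: FRET fluorescence dequenching, excitation 485 nm, emission 520 nm. Read-out: Fluorescence-based percent inhibition, control- and blank-normalised. Benchmarks: plate controls and plate blanks.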
Active calls of the source: *; . = not tested or not shown. Unless noted, no stated cut-off is given here; in the data, active means inhibition above about 50%; inactive means the rest.

SMILES	Arbovirus inh	L major viab	Wee1 degr inh	PKD1 kinase inh	CHOP inhibitor	Rad51 HR inh
O=C1OCC(CO)(CO)N=C1NNc1cc(Cl)ccc1Cl	-25	97*	0	-1	6	2
Cc1ccc(NC(=O)[C@@H](NC(=O)c2cccc(S(=O)(=O)N3CCOCC3)c2)C(C)C)cc1C	-9	76*	-1	-8	53	1
COc1cc(NC(=O)COc2ccc(-n3ccnc3)cc2)cc(OC)c1	1	15	0	5	24	-6
COc1cc(Nc2nc(-c3ccccc3)c3cc(C)ccc3n2)cc(OC)c1OC	-32	61*	-1	5	48	.
c1ccc(Cn2ncc3c(Nc4ccccc4)ncnc32)cc1	.	.	0	.	24	-6
COc1ccccc1NC(=O)C1=C(C)Nc2nnnn2C1c1ccccn1 (configuration not stated)	-8	85*	-2	-1	15	5
CN(Cc1ccccc1)c1nc2nonc2nc1N1CCCC(CN2CCCC2=O)C1 (configuration not stated)	.	.	0	.	-6	.
CCOC(=O)c1c(NC(=O)CSc2nnc3c(Cl)cc(Cl)cn23)sc2c1CCC2	0	0	0	-6	8	-6
CCCC(=O)n1nc(-c2ccc(C)cc2)nc1NCc1ccco1	1	8	10*	-5	10	23
Cc1ccc(C2CC(c3cccs3)=NN2C(=O)CSc2nc3ccccc3o2)cc1 (configuration not stated)	-1	29	-1	16	29	.
CCOC(=O)c1nc(Nc2cc(C)cc(C)c2)c2ccccc2n1	0	52*	0	2	-15	-2
CN(/C(=N\S(=O)(=O)c1ccccc1)C(F)(F)F)c1ccccc1	-2	0	-1	5	0	-6
CC1=NOC(=O)/C1=C\c1ccc(-c2ccccc2Br)o1	-23	99*	-1	2	-17	17
Cc1ccc(-c2nc(NCc3ccc(F)cc3)n(S(C)(=O)=O)n2)cc1	-6	4	1	8	18	2
O=C(CP(=O)(c1ccccc1)c1ccccc1)Nn1cnnc1	9	-3	-1	-16	-3	12
CCN(c1ccccc1)S(=O)(=O)c1cc(C(=O)Nc2ccc(F)c(F)c2)ccc1F	-18	27	1	-6	71*	1
CCCCn1cnc2cc(C)c(C)cc21	-4	5	0	0	8	-12
Cc1ccc2nc(-c3ccc(NC(=S)NC(=O)C(C)C)cc3)sc2c1	4	1	1	-2	-57	-5
Cc1ccc(S(=O)(=O)C(NC(=O)c2ccccc2)=C(Cl)Cl)cc1	.	62*	-3	8	.	-6
COc1c(C)cc(C(=O)C2CCCN(C(=O)CCc3scnc3C)C2)cc1C (configuration not stated)	8	12	0	2	14	14
COc1cccc(NC(=O)CN(C)C(=O)COc2ccc3ccccc3c2)c1	6	-2	2	-13	-1	-5
Cc1ccc(C(=O)N2CCN3C(=O)c4ccccc4C23c2ccc(Cl)cc2)cc1 (configuration not stated)	-21	94*	6	-6	-90	-4
Cc1cccc(C)c1NC(=O)C(C)c1ccc(-c2ccccc2)c(F)c1 (configuration not stated)	10	100*	-2	-1	45	-2
COc1cccc(Oc2cnc(N)nc2-c2ccc(OC)cc2O)c1	-20	36	0	-9	.	5
Cc1cc(C)n2nc(N)c(N=Nc3ccc(Cl)cc3)c2n1	-4	-6	-1	-6	-31	.
SMILES	Arbovirus inh	L major viab	Wee1 degr inh	PKD1 kinase inh	CHOP inhibitor	Rad51 HR inh
CCOC(CNc1ncnc2c1cnn2C)OCC	-1	-2	1	-4	15	1
O=C(CC(C(=O)N1CCc2ccccc21)n1ccnc1)NCc1ccccc1 (configuration not stated)	3	100*	-1	4	5	1
OCCNC(=S)Nc1cc(Cl)cc(Cl)c1	.	.	-1	.	2	-9
CC(C)CN(C(=O)COC(=O)CNC(=O)c1ccccc1F)C1CCS(=O)(=O)C1 (configuration not stated)	14	-7	-3	0	-16	-2
O=C(C1CCN(CC2CC=CCC2)CC1)N(CCc1ccccc1)Cc1ccccc1 (configuration not stated)	-15	27	-1	4	-3	-1
Cc1ccc(S(=O)(=O)/N=C(\c2ccccc2)N(C)S(=O)(=O)c2ccccc2)cc1	4	63*	1	6	67	-8
COc1ccc2nc(C)cc(Nc3ccccc3O)c2c1	-12	59*	-1	-5	3	22
CCC(c1nnnn1C1CCCC1)N1CCN(Cc2ccccc2)CC1 (configuration not stated)	10	81*	-1	-2	46	-5
COCCN(C(=S)Nc1cc(C)cc(C)c1)C(C)c1cccnc1 (configuration not stated)	2	95*	-2	-2	31	6
COc1ccc(OCC(O)CNC(=O)Nc2cccc3ccccc23)cc1 (configuration not stated)	.	.	2	.	8	21
O=C(Nc1ccc([N+](=O)[O-])cc1)c1cn(-c2ccccc2)nc1-c1cc2ccccc2o1	1	56*	-1	-10	0	4
S=C(Nc1cccc2ccccc12)NC1CCCCC1	12	99*	8	-1	10	7
CCC(=O)Oc1ccc(C(=O)Nc2ccc3c(c2)C(=O)N(C2CCCCC2)C3=O)cc1	-16	1	2	5	71*	8
Cc1ccccc1CN1CCN(CC2CC3C=CC2C3)CC1 (configuration not stated)	-4	87*	-2	-6	11	-12
COc1ccc(N/C=C\C(=O)c2ccc3c(c2)OCO3)cc1OC	-12	88*	2	0	7	1
CCN(CC)CCNC(=O)Cc1c(C(=O)O)n(CC)c2ccccc12	-8	-8	-4	0	11	-1
COC(=O)c1ccc(NC(=O)Cn2c(-c3nonc3N)nc3ccccc32)cc1	-11	0	-5	-9	27	-6
COc1ccc(CNC(=O)CN(Cc2ccc(F)cc2)C(=O)c2csnn2)cc1	7	20	7	-4	10	4
O=C(O)C1CCCCC1C(=O)N1CC=C(c2ccccc2)CC1 (configuration not stated)	-5	61*	-3	-9	44	0
COc1cc(/C=N/NC(=O)c2ccc3nc[nH]c3c2)cc(OC)c1OC	.	.	4	.	0	19
C=CCN(C)CC/C=C1\c2ccccc2CSc2ccccc21	-7	100*	-2	-4	37	6
Cc1cccc(C(=O)N/N=C/c2cc(Br)c(Br)o2)c1	-14	5	-2	-1	-30	-1
COc1ccc(/C=C/c2nc3cc(-c4ccccc4)ccc3o2)cc1O	-42	87*	7	4	43	-3

High-throughput results: PubChem, several laboratories
